# High-throughput results (PubChem BioAssay)
# TRPML3 agonist – activates the human TRPML3 channel. Q8TDD5. HEK293 TRPML3-YFP, Fluo-8 calcium fluorescence; 100% = the carbachol control signal. activation, % at 3 µM. hit rate 0.29% among 220,000. AID 1448;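 active means activation above its plate's cutoff, the mean activation of the plate's test wells plus 3 SD, cut at about 12% in these data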;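 further: 0% = DMSO only wells and 100% = carbachol wells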
# Target sequence (Q8TDD5 whole entry, looked up): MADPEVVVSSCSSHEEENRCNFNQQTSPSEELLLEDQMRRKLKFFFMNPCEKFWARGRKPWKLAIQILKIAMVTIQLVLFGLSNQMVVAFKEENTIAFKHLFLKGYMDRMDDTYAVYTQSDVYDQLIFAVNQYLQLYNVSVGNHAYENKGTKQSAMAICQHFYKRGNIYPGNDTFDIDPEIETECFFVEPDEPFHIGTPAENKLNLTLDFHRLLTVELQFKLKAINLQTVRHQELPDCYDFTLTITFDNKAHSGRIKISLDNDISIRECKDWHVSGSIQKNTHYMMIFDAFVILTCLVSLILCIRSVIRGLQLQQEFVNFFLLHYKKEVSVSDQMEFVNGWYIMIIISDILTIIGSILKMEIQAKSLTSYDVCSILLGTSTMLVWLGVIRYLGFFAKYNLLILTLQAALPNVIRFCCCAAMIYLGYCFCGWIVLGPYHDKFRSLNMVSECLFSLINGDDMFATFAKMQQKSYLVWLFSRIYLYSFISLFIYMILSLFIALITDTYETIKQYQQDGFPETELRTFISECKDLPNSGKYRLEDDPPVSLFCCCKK
#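 Material: TRPML3-YFP stable HEK293 cells | Dosing: One concentration, 3 µM nominal, 0.3% DMSO | Timing: 125 s total fluorescence read per well | Technique: Fluo-8 calcium dye fluorescence, ex 470-495, em 515-575 nm | Measure: Percent activation from peak-to-basal fluorescence ratio, scaled between DMSO and carbachol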
# OX1R antag-1 – antagonists of human orexin 1 receptor (OX1R) | O43613 | OX1R-expressing cells, FRET antagonist read-out | inhibition, % at 6.6 µM | hit rate 1.8% among 330,000; in the data active means inhibition mostly above about 38%, no sharp cut-off; inactive means mostly below about 40%;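 further: 0% = agonist challenge alone and 100% = reference antagonist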
# CHO parental Ca – counter-screen: ATP calcium response change in parental CHO cells; parental CHO-K1, ATP-induced calcium, Fluo-8 fluorescence; inhibition, % at 5.6 µM; hit rate 0.63% among 330,000;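 active means inhibition above that plate's mean sample inhibition plus 3 SD, cut at about 26% in these data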;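 further: 0% = ATP-challenged DMSO wells and 100% = DMSO wells without ATP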
#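 material = parental CHO cells | also added = ATP as calcium-mobilizing challenge | dosing = single point at 5.6 µM | detection = intracellular calcium via Fluo-8 no-wash fluorescent dye | read-out = % inhibition | benchmarks = low control ATP plus DMSO, high control DMSO only | repeats = one well per compound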
# TRPN1 ag – activates the zebrafish TRPN1 channel; HEK293 zebrafish TRPN1-YFP, Fluo-8 calcium fluorescence; 100% = response to 87 µM carbachol; activation, % at 3 µM; hit rate 0.18% among 220,000;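 active means activation above its plate's cutoff, the mean activation of test wells on that plate plus 3 SD, cut at about 19% in these data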;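 further: 0% = DMSO alone and 100% = 87 µM carbachol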
#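 Material – zebrafish TRPN1-YFP in HEK293 cells · Doses – 3 µM single point · Schedule – dye 1 h 37 °C plus 30 min RT · Signal – Fluo-8 calcium fluorescence, excitation 470-495 nm, emission 515-575 nm · Read-out – % activation versus carbachol response · Control set – carbachol high, DMSO low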
# GPR7 antag – human neuropeptides B/W receptor 1 antagonism; P48145; AID 1861; hit rate 1.1% among 290,000; inhibition, % at 4.4 µM; GPR7-expressing cells, fluorescence antagonist assay; in the data active means inhibition above about 16%, passing the limit was not always enough;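 further: cells stimulated with the agonist NPW; 0% = agonist with vehicle and 100% = vehicle without agonist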
# OX1R antag-2 – human HCRTR1 antagonism; O43613; CHO/OX1R cells, Fluo-8 calcium fluorescence, orexin A; inhibition, % at 5 µM; hit rate 0.43% among 330,000;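 active means inhibition above its plate's threshold, mean inhibition of all tested compounds on the plate plus 3 SD, cut at about 37% in these data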;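 further: 0% = orexin A challenge wells and 100% = SB-334867-A antagonist wells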
# GPR7 antag cf – confirmation of human GPR7 antagonists; hit rate 52% among 2,400; shares compounds with GPR7 antag; inhibition, % at 4.4 µM; AID 1952; GPR7-expressing cells, calcium fluorescence antagonist mode; in the data active means inhibition above about 24%;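 further: stimulated with the GPR7 agonist NPW; 0% = agonist plus vehicle and 100% = vehicle alone without agonist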
# MCHR1 antag – counter-screen for GPR7 antagonists: antagonists of human MCHR1; inhibition, % at 4.4 µM; hit rate 62% among 2,400; shares compounds with GPR7 antag; MCHR1-expressing cells, fluorescence antagonist assay; AID 2148; in the data active means inhibition above about 22%;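 further: 0% = vehicle with agonist and 100% = vehicle without agonist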
# An asterisk follows results filed as active; nt = not tested or not shown. Rows were chosen to be rich in hits. Some 3.2% of all compounds tested hit in one or more screens of this group.
SMILES,TRPML3 agonist,OX1R antag-1,CHO parental Ca,TRPN1 ag,GPR7 antag,OX1R antag-2,GPR7 antag cf,MCHR1 antag
CCn1c(SCC(=O)Nc2ccc(C(C)=O)cc2)nc2ccccc21,-0.8,15.3,-19.2,-1.5,30.0*,-31.5,4.2,19.6
CC(C)[C@H](Nc1ncnc2c1oc1ccccc12)C(=O)O,1.2,5.8,-2.1,0.0,-5.4,-7.9,nt,nt
COc1ccccc1C(C)NC(=O)Cc1ccc(S(=O)(=O)N2CCOCC2)s1 (stereo unspecified),nt,6.6,-1.9,nt,nt,-26.1,nt,nt
COc1cccc(/C=C/C(=O)N2CCN(c3n[nH]c(=O)[nH]c3=O)CC2)c1OC,1.1,24.5,-5.1,0.9,-14.4,-13.8,nt,nt
CCOC(=O)N1CCN(Cc2cn[nH]c2-c2ccc(-c3ccccc3)cc2)CC1,-0.1,14.8,-23.1,-0.1,24.7*,-23.6,-8.6,-5.0
COc1ccc(S(=O)(=O)N2CCN(CC(=O)Nc3cccc(OC)c3)CC2)cc1,nt,5.5,7.2,nt,34.5*,3.0,25.1*,15.6
COc1ccc(-n2c(=S)[nH]c3cc(C(=O)Nc4ccccc4OC)ccc3c2=O)c(OC)c1,nt,8.2,-12.2,nt,30.8*,-9.2,24.0*,46.1*
CC(=O)c1cccc(NC(=S)NC(=O)Cc2ccc(Cl)cc2)c1,nt,-5.5,-1.5,nt,36.0*,9.6,54.6*,35.5*
Cc1ccc2nc(CCl)[n+]([O-])c(-c3ccccc3)c2c1,nt,15.2,-1.0,nt,-9.4,-5.3,nt,nt
O=C(NCCCN1CCOCC1)c1ccc2c(c1)N(Cc1c(F)cccc1Cl)C(=O)c1ccccc1S2,nt,2.2,-18.5,nt,24.8*,-23.3,37.0*,11.9
CC1(c2ccc(OC(F)F)cc2)NC(=O)N(CC(=O)Nc2ccc(F)cc2)C1=O (stereo unspecified),nt,9.8,14.6,nt,43.3*,23.2,54.4*,48.1*
S=C(Nc1ccc(Cl)c(Cl)c1)NC1CCCCC1,11.4,59.4*,37.6*,17.5,42.6*,24.1,35.4*,48.1*
Cc1ccc(-n2c(SCC(=O)N3CCCCC3)nc(O)c(Cc3ccccc3)c2=O)cc1,nt,3.8,-12.1,nt,25.0*,-13.1,10.4,3.7
COc1ccc(S(=O)(=O)N(CC(=O)Nc2ccc(S(=O)(=O)N3CCOCC3)cc2)Cc2ccc(F)cc2)cc1,-0.1,-3.5,4.1,0.6,24.2*,10.6,28.3*,20.8
COc1cc(NC(=O)Nc2cccc([N+](=O)[O-])c2)cc(OC)c1,7.9,52.2,27.5,11.2,28.4*,35.4,5.5,73.9*
CCOC(=O)N(NC(=O)C(O)(c1ccccc1)c1ccccc1)c1ccccc1,0.1,19.9,-25.4,0.1,30.7*,-11.3,19.2,27.6*
COCCCNC(=S)N(Cc1cccnc1)Cc1ccc(OC)c(OC)c1,0.4,9.8,-5.3,-1.5,-3.1,-5.5,nt,nt
Cc1ccc(S(=O)(=O)Oc2ccc(/C=C(/NC(=O)c3ccccc3)C(=O)NC(C)C(=O)O)cc2)cc1 (stereo unspecified),-0.1,10.5,-12.2,-0.6,-14.7,-12.7,nt,nt
Cc1ccc(S(=O)(=O)N2CCCCC2CCNC(=O)C(=O)NCCc2ccco2)cc1 (stereo unspecified),nt,48.4,-22.7,nt,nt,9.1,nt,nt
COc1ccc(S(=O)(=O)NCc2cccs2)cc1,-0.6,7.1,-4.1,-0.6,5.7,7.3,nt,nt
CC1(c2ccc(OC(F)F)cc2)NC(=O)N(CC(=O)Nc2ccc(S(N)(=O)=O)cc2)C1=O (stereo unspecified),-0.2,5.5,-6.2,-1.1,-9.0,-4.7,nt,nt
Cc1cccc(NS(=O)(=O)c2ccc(C(=O)NCC(c3ccco3)N3CCCCC3)cc2)c1C (stereo unspecified),nt,28.1,-1.8,nt,nt,-15.9,nt,nt
O=C1Nc2cc(C(=O)NCCCN3CCOCC3)ccc2S/C1=C/c1ccccc1F,nt,24.8,-11.2,nt,39.8*,-7.3,33.5*,27.9*
CCCCCCCCC[n+]1cccc2c3ccccc3ccc21,1.7,76.4,85.8*,4.0,75.1*,93.7*,80.2*,80.4*
CC(Oc1ccc(Cl)cc1)C(=O)Nc1ccc(S(=O)(=O)N2CCOCC2)cc1 (stereo unspecified),nt,-3.3,15.1,nt,55.6*,19.8,53.5*,61.0*
SMILES,TRPML3 agonist,OX1R antag-1,CHO parental Ca,TRPN1 ag,GPR7 antag,OX1R antag-2,GPR7 antag cf,MCHR1 antag
O=C(N/N=C(\c1ccccc1)c1cccnc1)c1cc(O)ccc1O,nt,23.1,-9.5,nt,-14.7,1.1,nt,nt
Cc1ccccc1C(=O)NCC(=O)NC1CC1,nt,4.4,-2.9,nt,nt,-6.9,nt,nt
CCOC(=O)c1c(C)[nH]c(C(=O)Cn2nnc(-c3ccccc3Cl)n2)c1C,0.9,26.2,13.5,1.4,-0.9,13.1,nt,nt
Cc1nc2c3ccccc3nc(NNC(=O)CCC(=O)NCCC(C)C)n2n1,-0.5,14.0,-6.8,-0.7,-8.1,-4.9,nt,nt
Cc1csc(NC(=O)CSc2nnc(Cc3cccn3C)n2CCc2ccccc2)n1,-0.1,15.9,-25.0,-0.9,27.5*,-14.3,15.5,16.1
COc1cccc(CN(C)C(=O)c2ccccc2Sc2ccccc2C#N)c1OC,nt,nt,nt,nt,2.9,nt,nt,nt
CC1(c2ccc(OC(F)F)cc2)NC(=O)N(CC(=O)Nc2cccc(F)c2)C1=O (stereo unspecified),nt,10.8,53.3*,nt,93.7*,66.8*,93.0*,92.3*
O=C(OCc1nc2ccccc2[n+]([O-])c1C(=O)c1ccccc1)c1ccco1,-0.3,27.1,-26.0,2.6,-18.8,-34.7,nt,nt
CC(=O)OCCNc1cc(Sc2nc3ccccc3[nH]2)c2nonc2c1[N+](=O)[O-],-0.5,98.4*,48.0*,-0.7,33.5*,29.4,60.0*,101.2*
Cc1nn(C)cc1C(C)NCc1c(C(=O)N2CCCCCCC2)nc2ccc(Cl)cn12 (stereo unspecified),-0.5,5.2,-20.1,-0.4,1.4,-21.0,nt,nt
Fc1ccccc1Cc1noc(CN2CCN(c3ccc(Cl)cn3)CC2)n1,-0.1,21.9,4.6,-0.8,21.3*,-24.9,12.7,26.5*
CSCC[C@@H](C(=O)O)N1Cc2ccccc2C1=O,nt,-0.6,-1.7,nt,nt,-21.5,nt,nt
